Results taken from ChEMBL document CHEMBL3352152, “Indolylmethylene benzo[h]thiazolo[2,3-b]quinazolinones: synthesis, characterization and evaluation of anticancer and antimicrobial activities” (Bioorg Med Chem Lett, 2014).

Tests used:
[1] = system: Candida albicans; assay: Antifungal activity against Candida albicans MTCC 183 at 150 ug/ml after 48 hrs by agar well diffusion method; assay type: functional; details: MTCC 183, 48 h, read-out: IZ
Method in brief: (§1)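 Antifungal screen by agar well diffusion against C. albicans, C. glabrata, A. niger and A. parasiticus. Clotrimazole was the standard drug. Activity was recorded as zone of inhibition (ZOI, mm).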

[2] = system: Nakaseomyces glabratus; assay: Antifungal activity against Candida glabrata MTCC3019 at 150 ug/ml after 48 hrs by agar well diffusion method; assay type: functional; details: MTCC3019, 48 h, read-out: IZ; method in brief: as §1
[3] = system: Aspergillus niger; assay: Antifungal activity against Aspergillus niger MTCC 282 at 150 ug/ml after 48 hrs by agar well diffusion method; assay type: functional; details: MTCC 282, 48 h, read-out: IZ; method in brief: as §1
[4] = system: Aspergillus parasiticus; assay: Antifungal activity against Aspergillus parasiticus MTCC 8850 at 150 ug/ml after 48 hrs by agar well diffusion method; assay type: functional; details: MTCC 8850, 48 h, read-out: IZ; method in brief: as §1
[5] = system: MCF7; assay: Anticancer activity against human MCF7 cells assessed as cell viability after 48 hrs by MTT microcultured tetrazolium assay; assay type: functional, cell-based; details: MCF7, 48 h
Method in brief: (§2)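 MTT-microcultured tetrazolium viability read-out in MCF-7 and HepG2 cells exposed to test samples. Surviving fraction was plotted against drug concentration to give survival curves, and IC50 was taken from these curves.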

[6] = system: HepG2; assay: Anticancer activity against human HepG2 cells assessed as cell viability after 48 hrs by MTT microcultured tetrazolium assay; assay type: functional, cell-based; details: HepG2, 48 h; method in brief: as §2
[7] = system: Staphylococcus aureus; assay: Antibacterial activity against Staphylococcus aureus MTCC 96 at 150 ug/ml after 24 hrs by agar well diffusion assay; assay type: functional; details: MTCC 96, 24 h, read-out: IZ
Method in brief: (§3)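 Agar well diffusion screen against the two Gram-positive strains (S. aureus, S. pyogenes) and the two Gram-negative strains (P. aeruginosa, K. pneumoniae). Streptomycin was the reference drug. Activity was read as zone of inhibition (mm).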

[8] = system: Streptococcus pyogenes; assay: Antibacterial activity against Streptococcus pyogenes MTCC 1926 at 150 ug/ml after 24 hrs by agar well diffusion assay; assay type: functional; details: MTCC 1926, 24 h, read-out: IZ; method in brief: as §3
[9] = system: Klebsiella pneumoniae; assay: Antibacterial activity against Klebsiella pneumoniae MTCC 109 at 150 ug/ml after 24 hrs by agar well diffusion assay; assay type: functional; details: MTCC 109, 24 h, read-out: IZ; method in brief: as §3
[10] = system: Pseudomonas aeruginosa; assay: Antibacterial activity against Pseudomonas aeruginosa MTCC 4673 at 150 ug/ml after 24 hrs by agar well diffusion assay; assay type: functional; details: MTCC 4673, 24 h, read-out: IZ; method in brief: as §3

| Compound | zone of inhibition at 150 µg/mL [1] | zone of inhibition at 150 µg/mL [2] | zone of inhibition at 150 µg/mL [3] | zone of inhibition at 150 µg/mL [4] | IC50 [5] | IC50 [6] | zone of inhibition at 150 µg/mL [7] | zone of inhibition at 150 µg/mL [8] | zone of inhibition at 150 µg/mL [9] | zone of inhibition at 150 µg/mL [10] |
| --- | --- | --- | --- | --- | --- | --- | --- | --- | --- | --- |
| COc1ccc(C2C3=C(N=c4s/c(=C\c5c[nH]c6ccccc56)c(=O)n42)c2ccc(OC)cc2CC3)cc1 (stereo not given) | 18 mm | 20 mm | 18 mm | 18 mm | 54.4 µM | 61.1 µM | 17 mm | 18 mm | 15 mm | 8 mm |
| COc1ccc2c(c1)CCC1=C2N=c2s/c(=C\c3c(C)[nH]c4ccccc34)c(=O)n2C1c1cccc([N+](=O)[O-])c1 (stereo not given) | 17 mm | 14 mm | 20 mm | 18 mm | > 200 µM | 94.5 µM | 16 mm | 15 mm | 14 mm | 13 mm |
| COc1ccc2c(c1)CCC1=C2N=c2s/c(=C\c3c[nH]c4ccc(C)cc34)c(=O)n2C1c1cccc([N+](=O)[O-])c1 (stereo not given) | 8 mm | 12 mm | 8 mm | 8 mm | > 200 µM | 51.6 µM | 17 mm | 17 mm | 17 mm | 8 mm |
| COc1ccc2c(c1)CCC1=C2N=c2s/c(=C\c3c[nH]c4ccc(Br)cc34)c(=O)n2C1c1cccc([N+](=O)[O-])c1 (stereo not given) | 8 mm | 8 mm | 10 mm | 10 mm | > 200 µM | > 200 µM | 19 mm | 16 mm | 17 mm | 8 mm |
| COc1ccc2c(c1)CCC1=C2N=c2s/c(=C\c3c[nH]c4ccccc34)c(=O)n2C1c1cccc([N+](=O)[O-])c1 (stereo not given) | 8 mm | 8 mm | 12 mm | 8 mm | > 200 µM | 70.3 µM | 8 mm | 8 mm | 8 mm | 8 mm |
| COc1ccc(C2C3=C(N=c4s/c(=C\c5c(C)[nH]c6ccccc56)c(=O)n42)c2ccc(OC)cc2CC3)cc1 (stereo not given) | 8 mm | 8 mm | 8 mm | 10 mm | 112 µM | > 200 µM | 8 mm | 8 mm | 8 mm | 8 mm |
| COc1ccc(C2C3=C(N=c4s/c(=C\c5c[nH]c6ccc(OC)cc56)c(=O)n42)c2ccc(OC)cc2CC3)cc1 (stereo not given) | 8 mm | 8 mm | 14 mm | 10 mm | 30.6 µM | 57.5 µM | 8 mm | 8 mm | 8 mm | 8 mm |
